SENP8 block-1: blocks the human protease SENP8; purified SENP8, Z-RLRGG-aminoluciferin cleavage, luminescence; inhibition, % at 10 µM; 330,000 compounds, 1.2% hits; AID 2540; Q96LD8; in the data active = inhibition above about 50%
Target sequence (Q96LD8 whole entry, looked up): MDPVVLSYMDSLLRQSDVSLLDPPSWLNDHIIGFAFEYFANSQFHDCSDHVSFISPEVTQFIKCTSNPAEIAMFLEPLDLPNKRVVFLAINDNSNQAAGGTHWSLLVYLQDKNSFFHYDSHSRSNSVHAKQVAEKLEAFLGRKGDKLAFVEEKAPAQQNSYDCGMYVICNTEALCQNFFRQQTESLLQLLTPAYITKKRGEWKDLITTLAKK
SENP1 inh: inhibitors of human SENP1 SUMO protease catalytic domain; recombinant SENP1 catalytic domain, CyPet-SUMO1-YPet FRET cleavage; inhibition, % at 10 µM; 360,000 compounds, 0.21% hits; AID 624204;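 active = inhibition at least 30% at 10 µM, raw YFP signal under a set limit, fluorescence ratio 0.5 to 1.5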;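 also: 0% = enzyme with DMSO and 100% = no enzyme wells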
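Assay system: hSENP1 catalytic domain, recombinant. Amount: SENP1 enzyme, 20 pM final. Schedule: 50 min reaction, RT, dark. Technique: FRET, CFP and YFP emission. Control set: no-enzyme wells low, DMSO-plus-enzyme wells high control.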
SENP6 block: blocks the human protease SENP6. inhibition, % at 10 µM. Recombinant SENP6 catalytic domain, aminoluciferin luminescence. 330,000 compounds, 1.8% hits;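 active = inhibition above about 50% at the single tested dose, limit read from the data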;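 also: plate controls were DMSO wells with enzyme for no effect and DMSO wells lacking enzyme for full effect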
SENP8 block-2: blocks human SENP8 cleavage of Nedd8 substrate | recombinant SENP8, Nedd8 substrate fluorescence | inhibition, % at 20 µM | 360,000 compounds, 0.64% hits; in the data active = inhibition mostly above about 40%, no sharp cut-off; inactive = mostly below about 27%
SENP7 block: SENP7 protease inhibition; AID 434973; Q9BQF6; inhibition, % at 5 µM; 330,000 compounds, 1.5% hits; recombinant SENP7, Z-RLRGG-aminoluciferin luminescence, 40 min;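 active = inhibition above about 50% at the single test dose, limit read from the data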;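 also: plate controls were DMSO with enzyme for no effect and no enzyme buffer wells for full effect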
SENP8 conf: confirmation of human SENP8 protease inhibitors; shares compounds with SENP7 block; Recombinant SENP8, Z-RLRGG-aminoluciferin luminescence, 60 min; inhibition, % at 12.5 µM; 6,200 compounds, 40% hits; AID 488912;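 active = mean inhibition across replicates above about 50%, limit read from the data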
SENP6 conf: human SENP6 inhibition, confirmed; AID 488915; shares compounds with SENP7 block; recombinant SENP6, Z-RLRGG-aminoluciferin luminescence; 6,200 compounds, 58% hits; inhibition, % at 12.5 µM
SENP7 confirm: human SENP7 inhibition, confirmed; shares compounds with SENP7 block; recombinant SENP7, Z-RLRGG-aminoluciferin luminescence, 40 min; inhibition, % at 12.5 µM; 6,200 compounds, 69% hits
Casp3 SENP sel: selectivity test for SENP inhibitors: human caspase-3 inhibition; 6,200 compounds, 60% hits; inhibition, % at 12.5 µM; AID 488918; purified caspase-3, Z-DEVD-aminoluciferin luminescence, 60 min; shares compounds with SENP7 block;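 active = mean inhibition above about 50%, limit read from the data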;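 also: plate controls were enzyme with DMSO for no effect and wells without caspase-3 for full effect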
Target sequence (P42574 28-227 limits assumed): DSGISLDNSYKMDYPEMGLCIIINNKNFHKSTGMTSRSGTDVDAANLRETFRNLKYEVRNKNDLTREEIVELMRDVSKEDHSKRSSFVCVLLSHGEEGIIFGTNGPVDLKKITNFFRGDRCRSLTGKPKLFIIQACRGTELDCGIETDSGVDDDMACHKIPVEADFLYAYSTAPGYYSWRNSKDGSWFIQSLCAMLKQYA
Luc interf: counter-screen for SENP inhibitors: luminescence interference | Pre-incubated SENP8/Z-RLRGG-aminoluciferin, luciferase luminescence interference | 6,200 compounds, 39% hits | inhibition, % at 12.5 µM | shares compounds with SENP7 block;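 active = mean inhibition above about 50% when retested at one dose, limit read from the data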;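 also: plate controls were DMSO wells with completed reaction for no effect and substrate without enzyme for full effect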
* = called active by the depositor; x = no result given. Only some compounds are listed: those with a hit (about 2.5% of all), similar ones and a draw of the others.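 The calls were made as follows, unless noted: active = mean inhibition above about 50% in the one-dose retest (limit read from the data); inactive = the rest.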

SMILES	SENP8 block-1	SENP1 inh	SENP6 block	SENP8 block-2	SENP7 block	SENP8 conf	SENP6 conf	SENP7 confirm	Casp3 SENP sel	Luc interf
O=C1NC(c2cc(Cl)cc([N+](=O)[O-])c2O)Nc2ccccc21 (stereo not given)	69*	-19	87*	18	17	9	25	15	27	33
Cc1ccc(-c2cnn(-c3cccc([N+](=O)[O-])c3)c2N)cc1	20	-2	52*	11	53*	28	28	71*	38	2
COc1ccc(NC(C)=O)cc1S(=O)(=O)NC(C)c1ccc(-n2ccnc2)cc1 (stereo not given)	-5	2	-8	5	0	x	x	x	x	x
COc1ccc(OC)c(NC(=O)C(=O)N/N=C/c2ccccc2[N+](=O)[O-])c1	-4	1	-7	16	92*	7	8	7	4	3
NNC(=O)c1cc2sccc2s1	-4	2	2	1	-7	x	x	x	x	x
COc1ccccc1OCC(=O)NCCS(=O)(=O)N1CCN(c2ccc(F)cc2)CC1	7	3	14	7	-4	x	x	x	x	x
CN(C)c1ccc(/C=C/C(=O)c2ccccc2O)cc1	86*	57	92*	14	89*	18	27	14	8	-2
O=C1C=C(N2CCOCC2)c2cccc3cccc1c23	x	12	x	19	x	x	x	x	x	x
Clc1ccccc1-c1ncc(-c2ccccc2)o1	88*	2	91*	-416	92*	79*	92*	99*	79*	84*
O=C(O)c1ccc(N/N=C/c2ccc(-c3cccc(Cl)c3)o2)cc1	58*	-46	1	-449	13	82*	82*	90*	7	82*
c1ccc(-c2nc3c(ccc4ccccc43)[nH]2)nc1	67*	5	73*	-374	76*	83*	79*	95*	76*	82*
O=C(Nc1ccc(F)cc1)C(c1ccncc1)N1CCN(c2cccc(C(F)(F)F)n2)CC1 (stereo not given)	x	2	x	-14	x	x	x	x	x	x
CC(=O)c1ccc(N=Nc2c(C)[nH][nH]c2=O)cc1	41	4	55*	56*	79*	56*	57*	76*	88*	38
CCOc1cc(C=O)cc(N=Nc2cccc([N+](=O)[O-])c2)c1O	82*	5	83*	22	47	-6	45	22	48	-2
c1ccc(Nc2nc(-c3ccccn3)cs2)cc1	38	7	-3	-16	60*	60*	61*	88*	54*	76*
Cc1ccc([C@H]2C(C(=O)O)=CC[C@@H](c3ccc(C)cc3)N2S(=O)(=O)c2ccccc2C)cc1	8	0	15	1	9	x	x	x	x	x
O=C(NCCCN1CCOCC1)c1sc2cc([N+](=O)[O-])ccc2c1Cl	5	3	62*	13	-2	-8	-5	-9	4	0
C=CCOc1c(Br)cc(/C=N/Nc2ccc(C(=O)O)cc2)cc1OCC	77*	-18	85*	-312	55*	88*	87*	94*	29	56*
CCCOC(=O)c1ccc(NC(=O)c2ccccc2OC)cc1	-3	1	-27	2	-3	x	x	x	x	x
O=C(NCCc1cccs1)Nc1ccc2nc([C@@H]3O[C@H](CO)[C@@H](O)[C@H]3O)[nH]c2c1	x	1	x	-7	x	x	x	x	x	x
O=C(Nc1nc2ccccc2[nH]1)c1ccc(F)cc1	79*	4	94*	2	93*	78*	84*	98*	94*	52*
O=C(Nc1cc(Cl)ccc1Cl)c1ccco1	-1	0	-11	25	1	x	x	x	x	x
COC(=O)C1CC2=C(CCCC2=O)N(Cc2ccccc2)C1=O (stereo not given)	x	0	x	-6	x	x	x	x	x	x
